Consider 2 compounds from ChEMBL document CHEMBL1221394, “Anti-AIDS agents 79. Design, synthesis, molecular modeling and structure-activity relationships of novel dicamphanoyl-2',2'-dimethyldihydropyranochromone (DCP) analogs as potent anti-HIV agents” (Bioorg Med Chem, 2010).

pEC50, pIC50: −log10 of the molar value.

Series [1] is described as follows: Therapeutic index, ratio of IC50 for human TZM-b1 cells to EC50 for HIV1 NL4-3. The class given is cell-based. Conditions: read-out: TI. The method in brief: (§1)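 Cytotoxicity was measured with the CytoTox-Glo kit following the manufacturer's instructions. Antiviral EC50 came from the single-round TZM-bl luciferase assay: 200 TCID50 virus, eight 4-fold sample dilutions, 48 h, and 50% RLU reduction versus virus control after background subtraction.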

A short description of series [2]: Cytotoxicity against human TZM-b1 cells. The format is cell-based. The method in brief: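 Cytotoxicity in TZM-bl cells read with the CytoTox-Glo luminescent assay, run according to the kit instructions.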
Series [3] concerns Human immunodeficiency virus 1. Put plainly: Antiviral activity against wild type HIV1 NL4-3 in human TZM-b1 cells after 48 hrs by luciferase reporter gene assay. The format is functional, organism-based. The settings on record: Human immunodeficiency virus 1, NL4-3, TZM-b1, 48 h. The procedure, abridged: (§2)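 Single-round infection of TZM-bl cells with 200 TCID50 virus mixed with test sample at eight 4-fold serial dilutions. Incubated 48 h, then luciferase reagent was added and luminescence read. IC50 is the concentration giving 50% reduction in RLU versus virus-control wells, after subtracting background RLU.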
(In general: A reporter such as luciferase makes a cellular process visible.)

Series [4] has as its system Human immunodeficiency virus 1. As to the kind of experiment: Antiviral activity against HIV1 RTMDR1 in human TZM-b1 cells after 48 hrs by luciferase reporter gene assay. The format is functional, organism-based. The settings on record: Human immunodeficiency virus 1, RTMDR1, TZM-b1, 48 h. The method in brief: as §2
Series [5] is described as follows: Therapeutic index, ratio of IC50 for human TZM-b1 cells to EC50 for HIV1 RTMDR1. The format is cell-based. Conditions: read-out: TI. The procedure, abridged:
as §1

The test system of series [6] is Human immunodeficiency virus 1. As to the kind of experiment: Antiviral activity against HIV1 infected in human H9 cells. The class given is functional, organism-based. The settings on record: Human immunodeficiency virus 1, H9.
Series [7] in a line: Therapeutic index, ratio of CC50 for human H9 cells to EC50 for HIV1. The format is cell-based. Conditions: read-out: TI.
Series [8] relates to Human immunodeficiency virus 1. As to the kind of experiment: Antiviral activity against HIV1 RTMDR1 in human MT4 cells. The format is functional, organism-based. Conditions: Human immunodeficiency virus 1, RTMDR1, MT4.
The nature of series [9]: Therapeutic index, ratio of CC50 for human H9 cells to EC50 for HIV1 RTMDR1. The format is cell-based. Conditions: read-out: TI.
A short description of series [10]: Solubility of the compound in water after 1 hr. The format is physicochemical. Conditions: HPLC grade water, 1 h. The procedure, abridged: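 Excess solid compound was added to HPLC-grade water and sonicated in an ultrasonic bath at room temperature for 1 h. Undissolved solid was removed with a PTFE syringe filter. Dissolved concentration was quantified by HPLC on a C18 column (2.1 mm × 100 mm) at a flow rate of 200 μL/min.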

The subject of series [11] is Human immunodeficiency virus 1. As to the kind of experiment: Antiviral activity against HIV1 3B infected in human H9 cells. The format is functional, organism-based. The settings on record: Human immunodeficiency virus 1, 3B.
Series [12] is described as follows: Therapeutic index, ratio of CC50 for human H9 cells to EC50 for HIV1 3B. The format is cell-based. Conditions: read-out: TI.

By pIC50 is commonly meant the IC50 on a negative log10 scale, so that one unit is a factor of ten. Read a low pIC50 as a large IC50. What is called pEC50 is −log10 of the EC50, conventionally taken in molar units. A higher pEC50 goes with a small EC50. In general, solubility refers to the concentration that dissolves in the medium under given conditions. A higher solubility goes with much dissolved substance. `CCc1cc(=O)c2ccc3c(c2o1)[C@@H](OC(=O)[C@@]12CC[C@@](C)(C(=O)O1)C2(C)C)[C@@H](OC(=O)[C@@]12CC[C@@](C)(C(=O)O1)C2(C)C)C(C)(C)O3`: the selectivity ratio in [1] was 94; in series [5], 60; in series [7], 94; in series [9], 60. Also, the pIC50 in series [2] was 5.18. The negative-log EC50 (pEC50) in series [3] is 7.15; in [4] it was 6.96; in [6], 7.15; in series [8], 6.96. This compound returned a solubility in [10] of less than 0.9 µg/mL.
Regarding `Cc1cc(=O)oc2c3c(ccc12)OC(C)(C)[C@H](OC(=O)[C@@]12CC[C@@](C)(C(=O)O1)C2(C)C)[C@@H]3OC(=O)[C@@]12CC[C@@](C)(C(=O)O1)C2(C)C`, in series [11], the pEC50 was 8.23. The selectivity ratio in series [12] came out at 6660.
